Rows were chosen to be rich in hits. Some 3.7% of all compounds tested hit in one or more screens of this group.
KCNQ1 block = inhibitors of human KCNQ1 potassium channel; CHO-K1 KCNQ1, FluxOR thallium flux fluorescence; stronger effect = higher value; P51787; 310,000 tested, 1.3% active; B-score at 10 µM;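 active means compounds whose thallium flux B-score, printed positive for inhibition, exceeds three library SD while starting fluorescence stays within three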;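 further: channel opened by potassium depolarization with thallium stimulus after 20 min compound exposure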
KCNK9 inh = blocks the human KCNK9 two-pore domain potassium channel; Q9NPC2; HEK293 KCNK9, FluxOR thallium flux fluorescence; stronger effect = lower value; B-score at 10 µM; 310,000 tested, 1.2% active; AID 488922;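 active means ratio B-score over 3 SD below the library mean, with starting fluorescence within 5 SD of its mean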;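 further: negative B-score means less thallium flux so channel inhibition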
KCNQ1 pot = potentiates or activates the human KCNQ1 potassium channel. CHO-K1 KCNQ1, thallium flux FluxOR fluorescence; stronger effect = higher value. P51787. 310,000 tested, 0.35% active. B-score at 10 µM;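 active means fluorescence ratio B-score, a plate-corrected score, at least three library SD, with initial intensity B-score within 5 SD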
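Material: CHO-K1 cells stably expressing KCNQ1. Medium: assay buffer for compound exposure, DMSO matched across wells. Reagent: K+/Tl+ depolarizing stimulus. Compound dosing: single-concentration screen. Times: 37 °C overnight plating, 90-min dark dye load, 20-min compound pretreatment. Technique: FluxOR Tl+ flux fluorescence.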
KCNK3 inh = human KCNK3 channel inhibition, primary screen. O14649. CHO-KCNK3 thallium flux, FluxOR fluorescence; stronger effect = lower value. B-score at 10 µM. 340,000 tested, 0.84% active. AID 602410;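 active means B-score under library mean minus 4 SD, starting fluorescence ratio at most library mean plus 5 SD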;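 further: more negative B-score means stronger inhibition of thallium flux through KCNK3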
Target sequence (O14649 whole entry, looked up): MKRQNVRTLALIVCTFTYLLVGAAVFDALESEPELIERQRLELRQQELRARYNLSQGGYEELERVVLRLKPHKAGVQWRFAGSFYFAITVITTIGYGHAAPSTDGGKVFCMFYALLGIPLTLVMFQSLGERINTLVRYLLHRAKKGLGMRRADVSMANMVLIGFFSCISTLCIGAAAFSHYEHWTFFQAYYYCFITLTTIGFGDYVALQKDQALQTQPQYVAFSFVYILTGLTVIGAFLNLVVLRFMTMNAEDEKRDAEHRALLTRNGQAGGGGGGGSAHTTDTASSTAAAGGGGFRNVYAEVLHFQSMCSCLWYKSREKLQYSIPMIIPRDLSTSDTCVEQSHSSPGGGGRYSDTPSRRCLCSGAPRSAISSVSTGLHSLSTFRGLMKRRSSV
hERG rescue = hERG (human) protection from proarrhythmic block; CHO-hERG, FluxOR thallium flux, dofetilide IC70 present; activation (rescue from dofetilide block), less the hit threshold, % at 10 µM; AID 1511; 310,000 tested, 0.51% active; Q12809;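 active means activation above the mean of controls blocked by dofetilide plus 5 SD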;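 further: thallium influx through hERG after potassium depolarization seen as dye fluorescence rise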
Kir21 block = blocks the mouse Kir2.1 inward-rectifier potassium channel. P35561. HEK293-Kir2.1, FluxOR thallium flux fluorescence; stronger effect = lower value. B-score at 10 µM. 310,000 tested, 0.85% active. AID 1672;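 active means fluorescence ratio B-score at or below minus 3 SD of library scores, with starting-brightness B-score within 2 SD, cut at about -4.2 in these data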;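 further: channel flux triggered by added potassium and thallium sulfate stimulus; B-score of peak minus minimum fluorescence over baseline after thallium stimulus; more negative B-score means stronger Kir2.1 block with less thallium influx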
KCNK9 block conf = confirmation of human KCNK9 potassium channel inhibitors | AID 492992 | inhibition, % at 10 µM | shares compounds with KCNK9 inh | HEK293 KCNK9 cells, FluxOR thallium flux fluorescence | 4,900 tested, 43% active;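 active means thallium signal inhibited by more than 5 SD of the compound-free buffer control wells, on both duplicate plates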
Kir2-1 spec = tests whether KCNK9 modulators also affect mouse Kir2.1; shares compounds with KCNK9 inh; Kir2.1 cells, FluxOR thallium flux fluorescence; inhibition, % at 10 µM; 4,900 tested, 4% active; AID 492993;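 active means thallium signal drop more than 5 SD beyond the mean of the no-compound control wells, seen in both duplicate plates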;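 further: signal is fluorescence rise after thallium addition divided by baseline fluorescence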
KCNK9 uninduced = second counter-screen for KCNK9 modulators: effect in non-induced cells; shares compounds with KCNK9 inh; non-induced KCNK9-HEK293, FluxOR thallium flux; inhibition, % at 10 µM; 4,900 tested, 40% active; AID 492997;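 active means thallium signal drop beyond 5 SD of the untreated control mean, on both duplicate plates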
Numbers stand for hits.

Results for O=C(O)C(Cc1ccccc1)N1C(=O)/C(=C/c2ccccc2)SC1=S (stereo not given) ?
KCNQ1 block: inactive; KCNK9 inh: inactive; KCNQ1 pot: inactive; KCNK3 inh: inactive; hERG rescue: inactive; Kir21 block: inactive; KCNK9 block conf: inactive; Kir2-1 spec: inactive; KCNK9 uninduced: inactive

How did CN(Cc1ccccc1)C(=O)COC(=O)c1ccccc1NS(=O)(=O)c1cccc(N)c1 do in these assays?
KCNQ1 block: inactive; KCNK9 inh: inactive; KCNQ1 pot: inactive; KCNK3 inh: inactive; hERG rescue: inactive; Kir21 block: inactive

Results for CC(C)(C)C(=O)Nc1ccccc1C(=O)OCC(=O)c1ccc2c(c1)OCCO2 ?
KCNQ1 block: inactive; KCNK9 inh: -18; KCNQ1 pot: inactive; KCNK3 inh: inactive; hERG rescue: inactive; Kir21 block: inactive; KCNK9 block conf: 62%; Kir2-1 spec: inactive; KCNK9 uninduced: 32%

What do the screens show for `CN1CCN(CCCNC(=O)c2ccc(Cn3c(=S)[nH]c4ccc(Br)cc4c3=O)cc2)CC1`?
KCNQ1 block: inactive; KCNK9 inh: inactive; KCNQ1 pot: inactive; KCNK3 inh: inactive; hERG rescue: inactive; Kir21 block: inactive

How did C=CCc1ccc(OCCOc2cccc3ccc(C)nc23)c(OC)c1 do in these assays?
KCNQ1 block: inactive; KCNK9 inh: inactive; KCNQ1 pot: inactive; KCNK3 inh: inactive; hERG rescue: inactive; Kir21 block: inactive; KCNK9 block conf: inactive; Kir2-1 spec: inactive; KCNK9 uninduced: inactive

How did CCCCCCOC1(c2ccccc2)OC(=O)c2ccccc21 (stereo not given) do in these assays?
KCNQ1 block: inactive; KCNK9 inh: -15; KCNQ1 pot: inactive; KCNK3 inh: inactive; hERG rescue: inactive; Kir21 block: inactive; KCNK9 block conf: 79%; Kir2-1 spec: inactive; KCNK9 uninduced: 50%

What do the screens show for `C=CCNC(=O)NC(=O)COC(=O)/C(C#N)=C/c1cc(C)n(CCC(C)C)c1C`?
KCNQ1 block: inactive; KCNK9 inh: inactive; KCNQ1 pot: inactive; KCNK3 inh: inactive; hERG rescue: inactive; Kir21 block: inactive

What do the screens show for `CCOc1ccc(-c2nc(CSCC(=O)NC3CCCc4ccccc43)c(C)o2)cc1` (stereo not given)?
KCNQ1 block: 6; KCNK9 inh: -8.3; KCNQ1 pot: inactive; KCNK3 inh: inactive; hERG rescue: inactive; Kir21 block: inactive; KCNK9 block conf: 44%; Kir2-1 spec: inactive; KCNK9 uninduced: 42%

What do the screens show for `Cc1nn(-c2ccccc2)c(N2CCCC2)c1/C=N/NC(=S)Nc1ccccc1C(F)(F)F`?
KCNQ1 block: inactive; KCNK9 inh: -9.1; KCNQ1 pot: inactive; KCNK3 inh: inactive; hERG rescue: inactive; Kir21 block: inactive; KCNK9 block conf: 44%; Kir2-1 spec: inactive; KCNK9 uninduced: inactive

What do the screens show for `O=C(Nc1ccccc1N1CCCC1)C1CCCO1` (stereo not given)?
KCNK3 inh: inactive

What do the screens show for `CC1CC(C)CN(C(=O)C2CCN(S(=O)(=O)c3ccc4c(c3)CC(C)N4C(=O)C3CC3)CC2)C1` (stereo not given)?
KCNQ1 block: inactive; KCNK9 inh: inactive; KCNQ1 pot: inactive; KCNK3 inh: inactive; hERG rescue: inactive; Kir21 block: inactive

Results for Cc1cccc(NC(=S)NCC(c2ccccc2)N(C)C)c1 (stereo not given) ?
KCNQ1 block: inactive; KCNK9 inh: inactive; KCNQ1 pot: inactive; KCNK3 inh: inactive; hERG rescue: inactive; Kir21 block: inactive

How did CC1CC(C)CN(C(=O)CSc2nc(Cc3cccs3)nc3ccccc23)C1 (stereo not given) do in these assays?
KCNQ1 block: inactive; KCNK9 inh: inactive; KCNQ1 pot: inactive; KCNK3 inh: inactive; hERG rescue: inactive; Kir21 block: inactive; KCNK9 block conf: inactive; Kir2-1 spec: inactive; KCNK9 uninduced: 24%

Results for COc1ccc(C)cc1NC(=O)C(OC(=O)c1ccc(Cl)c(S(=O)(=O)N(C)c2ccccc2)c1)c1ccccc1 (stereo not given) ?
KCNQ1 block: inactive; KCNK9 inh: -9.6; KCNQ1 pot: inactive; KCNK3 inh: -9.8; hERG rescue: inactive; Kir21 block: inactive; KCNK9 block conf: 42%; Kir2-1 spec: inactive; KCNK9 uninduced: inactive

What do the screens show for `CSCCC(NS(=O)(=O)c1ccc(C)cc1C)C(=O)Nc1cccnc1` (stereo not given)?
KCNK3 inh: inactive

What do the screens show for `CC(C)(C)n1nnnc1C(c1cccs1)N(Cc1ccc(Cl)cc1)CC1CCCO1` (stereo not given)?
KCNQ1 block: inactive; KCNK9 inh: -16; KCNQ1 pot: inactive; KCNK3 inh: inactive; hERG rescue: inactive; Kir21 block: inactive; KCNK9 block conf: 62%; Kir2-1 spec: inactive; KCNK9 uninduced: 42%

Results for O=C(NCc1ccccc1)C1=C[C@H](C2CCCCC2)C[C@H](OCc2ccc(CO)cc2)O1 ?
KCNQ1 block: inactive; KCNK9 inh: inactive; KCNQ1 pot: inactive; KCNK3 inh: inactive; hERG rescue: inactive; Kir21 block: inactive; KCNK9 block conf: inactive; Kir2-1 spec: inactive; KCNK9 uninduced: inactive

Results for CCCCCCCCN1[C@@H](CC(=O)OC)c2cc(C(F)(F)F)ccc2S1(=O)=O ?
KCNQ1 block: inactive; KCNK9 inh: inactive; KCNQ1 pot: inactive; KCNK3 inh: inactive; hERG rescue: inactive; Kir21 block: inactive; KCNK9 block conf: inactive; Kir2-1 spec: inactive; KCNK9 uninduced: inactive

What do the screens show for `CCOC(=O)c1cccnc1SCC(=O)N(CC)c1cccc(C)c1`?
KCNQ1 block: inactive; KCNK9 inh: inactive; KCNQ1 pot: inactive; KCNK3 inh: inactive; hERG rescue: inactive; Kir21 block: inactive; KCNK9 block conf: inactive; Kir2-1 spec: inactive; KCNK9 uninduced: inactive

How did Cc1nn(C(C)C)c(C)c1CN1CCCC(C(=O)c2cccc(OC(C)C)c2)C1 (stereo not given) do in these assays?
KCNQ1 block: inactive; KCNK9 inh: inactive; KCNQ1 pot: inactive; KCNK3 inh: inactive; hERG rescue: inactive; Kir21 block: inactive; KCNK9 block conf: inactive; Kir2-1 spec: inactive; KCNK9 uninduced: inactive

Results for c1cncc(-c2nc(N3CCCCCC3)c3ccccc3n2)c1 ?
KCNQ1 block: inactive; KCNK9 inh: inactive; KCNQ1 pot: inactive; KCNK3 inh: inactive; hERG rescue: inactive; Kir21 block: inactive

How did CCOC(=O)c1ccc(NCC(O)COc2ccccc2)cc1 (stereo not given) do in these assays?
KCNQ1 block: inactive; KCNK9 inh: inactive; KCNQ1 pot: inactive; KCNK3 inh: inactive; hERG rescue: inactive; Kir21 block: inactive

What do the screens show for `Cc1ccc(OCC(=O)Nc2ccccc2N2CCCC2)c(C)c1`?
KCNQ1 block: inactive; KCNK9 inh: inactive; KCNQ1 pot: inactive; KCNK3 inh: inactive; hERG rescue: inactive; Kir21 block: inactive

Screening data from PubChem.
